Each structure is given as a SMILES string. Activity calls are given as the source filed them. The calls are words filed in the database; no cut-off is given here.

The text below walks through data of ChEMBL document CHEMBL4602627, “Further exploration of the structure-activity relationship of imidazoquinolines; identification of potent C7-substituted imidazoquinolines” (Bioorg Med Chem Lett, 2020).

Series [1] has as its target T1, Toll-like receptor 7/8 (Canis lupus familiaris) (UniProt A1XC23+H6BA89). Description: Agonist activity at TLR7/8 in dog PBMC assessed as increase in IFN-gamma secretion at 20 uM measured over 29 hrs by ELISA. (In general: In an ELISA, binding on a coated surface is turned into a signal by an enzyme label.)
For series [2], the target named is T1, Toll-like receptor 7/8 (Canis lupus familiaris). The experiment in a line: Agonist activity at TLR7/8 in dog PBMC assessed as IL-6 secretion at 20 uM after 29 hrs by ELISA (reference value: 310 +/- 90 pg/ml). In kind it is cell-based. The essentials: (§1)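 Canine PBMCs (2 × 10^6 cells/mL) were incubated with agonist at 20 µM for 29 h. TNFα, IL-12, IL-6, IL-10, IL-2 and IFNγ in the medium were measured by ELISA, in triplicate. Vehicle was 1% DMSO in water.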

The target is the same in series [3]. Description: Agonist activity at TLR7/8 in dog PBMC assessed as IFNgamma secretion at 20 uM after 29 hrs by ELISA (reference value: 0.4 +/- 0.7 pg/ml). The series is classed as cell-based. The essentials: as §1
A short description of series [4]: Solubility of the compound at >100 uM. In kind it is physicochemical.
The target of series [5] is T1, Toll-like receptor 7/8 (Canis lupus familiaris). Description: Agonist activity at TLR7/8 in dog PBMC assessed as maximal increase in IL-12 secretion at 20 uM after 30 to 48 hrs by ELISA. In kind it is cell-based.
For series [6] the target is unchanged. Description: Agonist activity at TLR7/8 in dog PBMC assessed as maximal increase in TNFalpha secretion at 20 uM after 30 to 48 hrs by ELISA. The series is classed as cell-based.
The target is the same in series [7]. The experiment in a line: Agonist activity at TLR7/8 in dog PBMC assessed as TNFalpha secretion at 20 uM after 29 hrs by ELISA (reference value: 8 +/- 2 pg/ml). The series is classed as cell-based. The essentials: as §1
Series [8] has the same target. The experiment in a line: Agonist activity at TLR7/8 in dog PBMC assessed as maximal increase in IFN-gamma secretion at 20 uM after 30 to 48 hrs by ELISA. The series is classed as cell-based.
Series [9] has the same target. The experiment in a line: Agonist activity at TLR7/8 in dog PBMC assessed as increase in TNFalpha secretion at 20 uM measured over 29 hrs by ELISA.
The target is the same in series [10]. The experiment in a line: Agonist activity at TLR7/8 in dog PBMC assessed as IL-10 secretion at 20 uM after 29 hrs by ELISA (reference value: 33 +/- 16 pg/ml). In kind it is cell-based. The method in brief:
as §1

Series [11] has the same target. The experiment in a line: Agonist activity at TLR7/8 in dog PBMC assessed as IL-2 secretion at 20 uM after 29 hrs by ELISA (reference value: 47 +/- 20 pg/ml). In kind it is cell-based. The essentials:
as §1

The target is the same in series [12]. The experiment in a line: Agonist activity at TLR7/8 in dog PBMC assessed as increase in IL-12 secretion at 20 uM measured over 29 hrs by ELISA.
Series [13] has the same target. The experiment in a line: Agonist activity at TLR7/8 in dog PBMC assessed as IL-12 secretion at 20 uM after 29 hrs by ELISA (reference value: 18 +/- 8 pg/ml). The series is classed as cell-based. The method in brief:
as §1

Consider `CCOCc1nc2c(N)nc3ccccc3c2n1CC(C)(C)O` [RESIQUIMOD], for which the result in [1], in [5], in series [6], in series [8], in series [9] and in [12] was Active. Also, the Activity in series [2] amounted to 380 pg/mL; in series [3] it was 26 pg/mL; in series [7] it was 190 pg/mL; in series [10], 21 pg/mL; in series [11], 120 pg/mL; in series [13], 2800 pg/mL. Moreover, the solubility result in [4] is listed as “Insoluble”.
Regarding `CCOCc1nc2c(N)nc3cc(Cl)ccc3c2n1CC(C)(C)O`, the outcome in series [1], in [5], in series [6], in series [8], in series [9] and in series [12] was Active. In addition, the Activity amounted to 320 pg/mL in [2]; 16 pg/mL in series [3]; 70 pg/mL in series [7]; 12 pg/mL in series [10]; 76 pg/mL in [11]; 1900 pg/mL in series [13]. Besides, the solubility result in series [4] was “Insoluble”.
Turning to `CCOCc1nc2c(N)nc3cc(C#N)ccc3c2n1CC(C)(C)O`, the Activity in series [2] was 214 pg/mL; in series [3], 0.2 pg/mL; in series [7], 80 pg/mL; in series [10], 6 pg/mL; in series [11] it was 46 pg/mL; in series [13], 13 pg/mL. In addition, the solubility entry in series [4] was “Insoluble”. Further, the outcome in [5], in series [6] and in series [9] was Active.
In the case of `CCOCc1nc2c(N)nc3cc(Cl)ccc3c2n1CC(C)C`, the outcome in [1], in [5], in [6], in series [8], in series [9] and in [12] was Active. The Activity in series [2] was 280 pg/mL; in [3], 5 pg/mL; in series [7] it was 114 pg/mL; in series [10] it was 20 pg/mL; in [11], 50 pg/mL; in series [13] it was 781 pg/mL. Further, the solubility entry in series [4] is “Insoluble”.
With `CCOCc1nc2c(N)nc3cc(C#N)ccc3c2n1CC(C)C`, the outcome in series [1], in series [5], in series [6], in [8] and in [12] was Active. The Activity stood at 71 pg/mL in [2]; 4 pg/mL in series [3]; 7 pg/mL in [7]; 6 pg/mL in series [10]; 57 pg/mL in series [11]; 190 pg/mL in [13]. The solubility result in [4] was “Insoluble”.
For `CCCCc1nc2c(N)nc3cc(OC)ccc3c2n1CC(C)C`, the Activity was 500 pg/mL in series [2]; 0 pg/mL in [3]; 49 pg/mL in series [7]; 37 pg/mL in [10]; 30 pg/mL in series [11]; 746 pg/mL in series [13]. Moreover, the solubility result in series [4] is recorded as “Insoluble”. Besides, the result in [5], in series [6], in [8], in [9] and in [12] was Active.
For the compound `CCCCc1nc2c(N)nc3cc(C#N)ccc3c2n1CC(C)(C)O`, the outcome in series [1], in [5], in [6], in series [8], in series [9] and in series [12] was Active. Also, the Activity was determined as 290 pg/mL in series [2]; 12 pg/mL in series [3]; 44 pg/mL in series [7]; 14 pg/mL in [10]; 45 pg/mL in [11]; 418 pg/mL in series [13]. In addition, in [4], the solubility result is listed as “Insoluble”.
Regarding `CCCCc1nc2c(N)nc3cc(Cl)ccc3c2n1CC(C)C`, the result in series [1], in [5], in series [6], in series [8], in series [9] and in series [12] was Active. In addition, the Activity in series [2] worked out at 240 pg/mL; in [3], 7 pg/mL; in series [7], 91 pg/mL; in series [10], 14 pg/mL; in series [11], 63 pg/mL; in series [13] it was 760 pg/mL. Also, the solubility entry in [4] was “Insoluble”.
For the compound `CCCCc1nc2c(N)nc3cc(C#N)ccc3c2n1CC(C)C`, the result in [1], in [5], in series [6], in series [8], in series [9] and in series [12] was Active. In addition, the Activity in series [2] was 350 pg/mL; in [3], 13 pg/mL; in series [7] it was 10 pg/mL; in series [10], 37 pg/mL; in series [11], 60 pg/mL; in series [13], 920 pg/mL. Besides, the solubility entry in [4] is given as “Insoluble”.
In the case of `CC(C)Cn1cnc2c(N)nc3ccccc3c21` [IMIQUIMOD], the result in [1], in series [5], in series [6], in [8], in [9] and in [12] was Active. Further, the Activity in [2] was 300 pg/mL; in [3], 18 pg/mL; in series [7], 25 pg/mL; in series [10], 16 pg/mL; in [11], 85 pg/mL; in [13] it was 1200 pg/mL. Besides, in series [4], the solubility entry is “Insoluble”.
